Test results: ChEMBL document CHEMBL2057101, “Fluorocyclines. 2. Optimization of the C-9 side-chain for antibacterial activity and oral efficacy” (J Med Chem, 2012)
Converted amounts (≈) assume the structure as drawn.

Columns and labels:
Type in all cases: functional
[1] = test system: Streptococcus pneumoniae; test: Antibacterial activity against tetracycline-resistant Streptococcus pneumoniae isolate 160 expressing tetM gene
[2] = test system: Staphylococcus aureus; test: Antibacterial activity against tetracycline-resistant Staphylococcus aureus isolate SA158 expressing TetK gene
[3] = test system: Escherichia coli; test: Antibacterial activity against Escherichia coli isolate EC155 expressing tetA gene
Outline: (§1)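 MIC by broth microdilution in liquid medium per CLSI, in cation-adjusted Mueller Hinton broth made fresh and held at 4 °C before testing. Horse blood (defibrinated) added to the medium where appropriate. Runs were accepted only when the comparator antibiotics and ATCC QC strains fell within their recommended ranges.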

[4] = test system: Escherichia coli; test: Antibacterial activity against Escherichia coli ATCC 25922 isolate 107; outline: as §1
[5] = test system: Streptococcus pneumoniae; test: Antibacterial activity against Streptococcus pneumoniae ATCC 49619 isolate 106; outline: as §1
[6] = test system: Klebsiella pneumoniae; test: Antibacterial activity against Klebsiella pneumoniae ATCC 13883; outline: as §1
[7] = test system: Staphylococcus aureus; test: Antibacterial activity against tetracycline-resistant Staphylococcus aureus isolate SA161 expressing TetM gene
Outline: (§2)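 Broth microdilution MIC following CLSI methods in cation-adjusted Mueller Hinton broth, prepared fresh and held at 4 °C before testing. Defibrinated horse blood added to the medium where appropriate. Runs accepted when quality control ranges for comparator antibiotics and ATCC QC strains were met.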

[8] = test system: Staphylococcus aureus; test: Antibacterial activity against tetracycline-susceptible Staphylococcus aureus ATCC 13709 Smith isolate SA100; outline: as §2
[9] = test system: Staphylococcus aureus; test: Antibacterial activity against Staphylococcus aureus ATCC 13709 infected in po dosed CD-1 mouse assessed as increase in survival administered as single dose 1 hr post infection measured after 48 hrs post infection; conditions: ATCC 13709, po, read-out: PD50
[10] = test system: Staphylococcus aureus; test: Antibacterial activity against Staphylococcus aureus ATCC 13709 infected in CD-1 mouse assessed as increase in survival at 30 mg/kg, po administered as single dose 1 hr post infection measured after 48 hrs post infection
Outline: (§3)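 Mouse septicemia screen: S. aureus grown to log phase, diluted in 5% mucin to give 90% mortality within 48 h, inoculum 1.98 × 10⁶ CFU/mouse, 0.5 mL intraperitoneal into female CD-1 mice (18−20 g). Six mice per group. Single 30 mg/kg oral gavage or 3 mg/kg IV dose 1 h post infection. Infection controls received sterile water vehicle. Survival recorded at 48 h.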

[11] = test system: Staphylococcus aureus; test: Antibacterial activity against Staphylococcus aureus ATCC 13709 infected in CD-1 mouse assessed as increase in survival at 3 mg/kg, iv administered as single dose 1 hr post infection measured after 48 hrs post infection; outline: as §3
[12] = test system: Streptococcus pyogenes; test: Antibacterial activity against Streptococcus pyogenes; outline: as §1
[13] = test system: Staphylococcus aureus; test: Antibacterial activity against methicillin-resistant Staphylococcus aureus VL-137; outline: as §2
[14] = test system: Moraxella catarrhalis; test: Antibacterial activity against Moraxella catarrhalis; outline: as §1
[15] = test system: Haemophilus influenzae; test: Antibacterial activity against Haemophilus influenzae 551; outline: as §1
[16] = test system: Streptococcus pneumoniae; test: Antibacterial activity against Streptococcus pneumoniae SPN160; outline: as §2
[17] = test system: Acinetobacter baumannii; test: Antibacterial activity against Acinetobacter baumannii; outline: as §1

CCCNc1cc(F)c2c(c1O)C(=O)C1=C(O)[C@]3(O)C(=O)C(C(N)=O)=C(O)[C@@H](N(C)C)[C@@H]3C[C@@H]1C2
MIC [1]: 4 µg/mL (≈ 8.17 µM) | MIC [2]: 0.5 µg/mL (≈ 1.02 µM) | MIC [3]: > 32 µg/mL | MIC [4]: 32 µg/mL (≈ 65.4 µM) | MIC [5]: 1 µg/mL (≈ 2.04 µM) | MIC [6]: > 32 µg/mL | MIC [7]: 0.5 µg/mL (≈ 1.02 µM) | MIC [8]: 0.5 µg/mL (≈ 1.02 µM)

CC(C)CCNc1cc(F)c2c(c1O)C(=O)C1=C(O)[C@]3(O)C(=O)C(C(N)=O)=C(O)[C@@H](N(C)C)[C@@H]3C[C@@H]1C2
MIC [1]: 4 µg/mL (≈ 7.73 µM) | MIC [2]: 0.13 µg/mL (≈ 0.251 µM) | ED50 [9]: > 60 mg/kg | MIC [3]: > 32 µg/mL | survival at 30 mg/kg [10]: 33% | MIC [4]: > 32 µg/mL | MIC [5]: 2 µg/mL (≈ 3.86 µM) | MIC [6]: > 32 µg/mL | MIC [7]: 0.5 µg/mL (≈ 0.966 µM) | MIC [8]: 0.25 µg/mL (≈ 0.483 µM) | survival at 3 mg/kg [11]: 17%

CN(C)[C@@H]1C(O)=C(C(N)=O)C(=O)[C@@]2(O)C(O)=C3C(=O)c4c(O)c(NCC(C)(C)C)cc(F)c4C[C@H]3C[C@@H]12
MIC [1]: 16 µg/mL (≈ 30.9 µM) | MIC [2]: 0.25 µg/mL (≈ 0.483 µM) | MIC [3]: > 32 µg/mL | MIC [4]: > 32 µg/mL | MIC [5]: 4 µg/mL (≈ 7.73 µM) | MIC [6]: > 32 µg/mL | MIC [7]: 2 µg/mL (≈ 3.86 µM) | MIC [8]: 0.25 µg/mL (≈ 0.483 µM)

CN(C)[C@@H]1C(O)=C(C(N)=O)C(=O)[C@@]2(O)C(O)=C3C(=O)c4c(O)c(CNCC(C)(C)C)cc(F)c4C[C@H]3C[C@@H]12
MIC [1]: 0.25 µg/mL (≈ 0.47 µM) | MIC [2]: 2 µg/mL (≈ 3.76 µM) | MIC [3]: 16 µg/mL (≈ 30.1 µM) | MIC [4]: 4 µg/mL (≈ 7.52 µM) | MIC [5]: 0.25 µg/mL (≈ 0.47 µM) | MIC [6]: 8 µg/mL (≈ 15 µM) | MIC [7]: 4 µg/mL (≈ 7.52 µM) | MIC [8]: 2 µg/mL (≈ 3.76 µM)

CN(C)[C@@H]1C(O)=C(C(N)=O)C(=O)[C@@]2(O)C(O)=C3C(=O)c4c(O)c(CNC(=O)CNC(C)(C)C)cc(F)c4C[C@H]3C[C@@H]12
MIC [1]: 4 µg/mL (≈ 6.96 µM) | MIC [2]: 16 µg/mL (≈ 27.8 µM) | MIC [3]: > 32 µg/mL | MIC [4]: 32 µg/mL (≈ 55.7 µM) | MIC [5]: 0.5 µg/mL (≈ 0.87 µM) | MIC [6]: > 32 µg/mL | MIC [7]: > 32 µg/mL | MIC [8]: 16 µg/mL (≈ 27.8 µM)

CN(C)[C@@H]1C(O)=C(C(N)=O)C(=O)[C@@]2(O)C(O)=C3C(=O)c4c(O)c(NC(=O)[C@@H]5CCCN5)cc(F)c4C[C@H]3C[C@@H]12
MIC [1]: 0.016 µg/mL (≈ 0.0294 µM) | MIC [2]: 0.5 µg/mL (≈ 0.918 µM) | MIC [3]: 16 µg/mL (≈ 29.4 µM) | survival at 30 mg/kg [10]: 0% | MIC [4]: 1 µg/mL (≈ 1.84 µM) | MIC [5]: 0.016 µg/mL (≈ 0.0294 µM) | MIC [6]: 1 µg/mL (≈ 1.84 µM) | MIC [7]: 0.5 µg/mL (≈ 0.918 µM) | MIC [8]: 0.25 µg/mL (≈ 0.459 µM) | survival at 3 mg/kg [11]: 100%

CN(C)[C@@H]1C(O)=C(C(N)=O)C(=O)[C@@]2(O)C(O)=C3C(=O)c4c(O)c(NC(=O)CN5CCCC5)cc(F)c4C[C@H]3C[C@@H]12 [ERAVACYCLINE]
MIC [1]: 0.016 µg/mL (≈ 0.0286 µM) | MIC [2]: 0.016 µg/mL (≈ 0.0286 µM) | MIC [3]: 1 µg/mL (≈ 1.79 µM) | MIC [4]: 0.016 µg/mL (≈ 0.0286 µM) | MIC [5]: 0.016 µg/mL (≈ 0.0286 µM) | MIC [6]: 0.125 µg/mL (≈ 0.224 µM) | MIC [7]: 0.016 µg/mL (≈ 0.0286 µM) | MIC [8]: 0.016 µg/mL (≈ 0.0286 µM)

C[C@H]1COc2c(N3CCN(C)CC3)c(F)cc3c(=O)c(C(=O)O)cn1c23.C[C@H]1COc2c(N3CCN(C)CC3)c(F)cc3c(=O)c(C(=O)O)cn1c23.O [LEVOFLOXACIN]
MIC50 [12]: 0.5 µg/mL | MIC90 [12]: 2 µg/mL | MIC50 [13]: 16 µg/mL | MIC90 [13]: > 32 µg/mL | MIC50 [14]: 0.031 µg/mL | MIC90 [14]: 0.063 µg/mL | MIC [15]: 0.016 µg/mL | MIC50 [15]: 0.016 µg/mL | MIC90 [15]: 0.031 µg/mL | MIC50 [16]: 1 µg/mL | MIC90 [16]: 1 µg/mL | MIC50 [17]: 4 µg/mL | MIC90 [17]: 32 µg/mL
